Usually apparent Kd stands for the concentration giving half-maximal binding under the conditions of the assay.

The test system of this data set is MS2 coat protein. Description: apparent Kd, MS2 coat protein; higher = weaker binding; RNA-MaP array; FMN 200 µM where present. The essentials:
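SNAP-549-labelled MS2 coat protein, doubled from 0.7 or 1.5 nM to 3 µM, was titrated over designs transcribed by stalled E. coli RNA polymerase on Illumina sequencing-chip clusters. Titrations were run without and then with constant ligand in 100 mM Tris-HCl pH 7.5, 80 mM KCl, 4 mM MgCl2, BSA, DTT, yeast tRNA and Tween-20. The apparent Kd is the median of filtered per-cluster fits to green signal normalised to red-channel RNA signal and control-cluster median Fmax.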

[1] abbreviates: designed as: OFF switch for flavin mononucleotide, no ligand.
Where [2] appears, read: ligand present: flavin mononucleotide, designed as: OFF switch for flavin mononucleotide.
The mark [3] stands for this setting: designed as: ON switch for flavin mononucleotide, no ligand.
Where [4] appears, read: ligand present: flavin mononucleotide, designed as: ON switch for flavin mononucleotide.

“GUAAAGUGAGGAUAUGGUGAGUAGUGCCUGAGCGCUGCUCACCAGAAGGCACAUGAGGAUCACCCAUGUAUAGC”: the “apparent Kd” value under setting [1] is 14.7 nM and the “apparent Kd” value under setting [2] worked out at 27.1 nM.
On the same counts, the results for “GCUAAGCGAAUCAAGAUGGAUAGAACAUGAGGAUCACCCAUGUAGGAUAUGCUACACAAAGUGUAGCAGAAGGACAAGCUUAGC” are 19.9 nM and 33.5 nM.
As to “CAUUAAUUAAUUAGUUUAUAAAUACAGGAUAUGUUACAUGAGGAUCACCCAUGUUUACAUGGGAUACAGAAGGGUAAAUCAAUA”, the “apparent Kd” value stood at 192 nM under setting [1] and 145 nM under setting [2].
On the same counts, the results for “UCGGCGCGAGGAUAUGCGGCUCCUGCUUCGGGCCGGAGCGUACAUGAGGAUCACCCAUGUAGAAGGCGCGCCGC” are 12 nM and 13.9 nM.
In the same order, the values of “AAUAAUAAGGAGGAUAUCGUAUCGGAAACGAUACGAGAAGGUCUAACAUGAGGAUCACCCAUGUUCCUCAAAUA” are 38.1 nM and 54.3 nM.
In the same order, the values of “AAUAUGAGCUGGAAUAAACCUUGAACAUGAGGAUCACCCAUGUAGGAUAUCAGCACGAUAAGUGCUGAGAAGGACAACCAGCUC” are 13.6 nM and 15.3 nM.
As for “UAUGUGUCAGGAUAUUAGUAGUAAAUAAAUAAAAUUAUUACUGAGAAGGGACAUGAGGAUCACCCAUGUGCCUC”, the “apparent Kd” value reads like this: under setting [1], 32.8 nM; under setting [2], 354 nM.
On the same counts, the results for “UUGUUACAUGAGGAUCACCCAUGUGAGGAUAUGUGUAUCCCUAAAAAAGUGUGGGACCACAGAAGGUACUUGGA” are 54.6 nM and 68.1 nM.
On the same counts, the results for “AAACAUGUCCGAGGAUAUCUGGAAACAUUUUCAAGAGAAGGCGGACAUGAGGAUCACCCAUGUCUCUCCUCAUCAAGUCCAAGU” are 8.47 nM and 46.2 nM.
Regarding “GCGGUCAACGUAGGAUAUCUUCAGCCGCAGCGCAUUGCUGUACAUGAGGAUCACCCAUGUCCUGGAGAGAAGGACGGACUGCAA”, the “apparent Kd” value under setting [3] came out at 145 nM and the “apparent Kd” value under setting [4] turned out to be 23.2 nM.
On the same counts, the results for “GACUACGAGGGAGGAUAUCCUCAUUAAUUUGGUGGAGAAGGCCCUCUACAUGAGGAUCACCCAUGUAUCGCUAUAGUCAGACAU” are 9.92 nM and 6.95 nM.
On the same counts, the results for “GUAGCUAUCGGAGGAUAUUCAUACCGGAAACGGACAUGAGGAUCACCCAUGUGGCGAAAGCCUUUGGAGAAGGCCGAUAGCUAC” are 3.56 nM and 3.33 nM.
Turning to “UUUUAACAUGAGGAUCACCCAUGUGAGGAUAUCGAAAUUUAUAUUAAUAUUAUUUUAUCGAGAAGGCACAUUUU”, the “apparent Kd” value is 96.1 nM under setting [1] and 124 nM under setting [2].
For “UAAAUGUGAGGAUAUUCGAUUAACUCGGAGACGAGUUGAUCGGAGAAGGCACAUGAGGAUCACCCAUGUUCCUU”, the “apparent Kd” value by setting is: under setting [1], 24.8 nM; under setting [2], 232 nM.
Consider “CCACGUCACAUUAACAUGAGGAUCACCCAUGUCAAAAGACAUGAGGAUAUGCAUCCUAAUUGGAUGCAGAAGGCAUGGACGUGG”, for which the “apparent Kd” value by setting is: under setting [3], 475 nM; under setting [4], 36.1 nM.
Take “GCGCAAACAUGAGGAUAUGUAUUAAAUAAUAAUACAGAAGGCAUGUCAAAUGACAUGAGGAUCACCCAUGUUGGCAAAAUGCGC”: the “apparent Kd” value by setting is: under setting [3], 80.6 nM; under setting [4], 15.9 nM.
Turning to “UGUCGGAGCAGAGGAUAUGACAUGAGGAUCACCCAUGUAUGAACCAAUAGCUGGAAACAGCAAUGUAAGAAGGCUGCUCCGACA”, the “apparent Kd” value reads like this: under setting [1], 5.98 nM; under setting [2], 6.79 nM.
Take “UCUUAUUGCAAGGAUAUGCUUUUUAUUUCUUUUGCAGAAGGUGCAACAUGAGGAUCACCCAUGUUUCCGGGUAU”: the “apparent Kd” value under setting [1] is 24.1 nM and the “apparent Kd” value under setting [2] was determined as 59.5 nM.
In the same order, the values of “ACUAGAUGAGGAUAUGCAUAUUUUCGUGUUCUUCUAGGUUAACAUGAGGAUCACCCAUGUAGAAGGCGUCUAUG” are 21.1 nM and 47.6 nM.
On to “CAGUGCUGUCGAGAGGAUAUGCGGUGAUGGACAUGAGGAUCACCCAUGUUAGCGACAGCAUCACGGCAGAAGGCUCUACCCACUG”, for which the “apparent Kd” value reads like this: under setting [3], 29.4 nM; under setting [4], 17 nM.
As to “GGUUCUAGAGGAUAUACAAACUGAUCCUCAGAGCGCCGGCCACAUGAGGAUCACCCAUGUAGAAGGUUGGAAUC”, the “apparent Kd” value by setting is: under setting [1], 20.3 nM; under setting [2], 11.6 nM.
As to “AAUAAUAAGGAGGAUAUCGUAUCGGAGACGAUACGAGAAGGCUUAACAUGAGGAUCACCCAUGUUCCUCAAUAA”, the “apparent Kd” value was 35 nM under setting [1] and 76.7 nM under setting [2].
Take “CGGCGGAAAGGAUAUGCAUUAAUAUCAAUAUGUGGGCCACGACAUGAGGAUCACCCAUGUAGAAGGUUCAGCCG”: the “apparent Kd” value turned out to be 21.8 nM under setting [1] and 16.8 nM under setting [2].
On the same counts, the results for “UGGACCGAGCUGUCGGUUGACUCGAAGGAUAUGACAUGAGGAUCACCCAUGUGGGAUCUAAAUUGUCAGAAGGUUGGUUCUGGG” are 641 nM and 276 nM.

The values above are taken from the EternaBench riboswitch data.
